Key:
Mus musculus [1] = experiment: Anticonvulsant activity after intraperitoneal injection into mice by using MES screen test after 0.5 hr; assay type: functional
Mus musculus [2] = experiment: Anticonvulsant activity after intraperitoneal injection into mice measured in a maximal electroshock scree (MES) screen; assay type: functional
Mus musculus [3] = experiment: Anticonvulsant activity after intraperitoneal injection into mice by using scPTZ screen after 0.5 hr; assay type: functional
Mus musculus [4] = experiment: Compound was tested for anticonvulsant activity after intraperitoneal injection into mice by using MES screen test after 0.5 hr; assay type: functional; conditions: ip
Summary of the method: (§1)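 Mice injected intraperitoneally at 30, 100 and 300 mg/kg and examined 0.5 and 4 h afterwards. Each entry is the minimum dose giving activity (MES protection, scPTZ protection, or rotorod failure for neurotoxicity) in half or more of the mice. Activity is called absent if nothing occurs at 300 mg/kg.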

Mus musculus [5] = experiment: Compound was tested for anticonvulsant activity after intraperitoneal injection into mice by using scPTZ screen test after 0.5 hr; assay type: functional; conditions: ip; summary of the method: as §1
[6] = Compound was tested for toxicity after intraperitoneal injection into mice by using neurotoxicity screen test after 2 hr; assay type: organism-based; conditions: mouse, in vivo, ip
Summary of the method: (§2)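 Quantitative intraperitoneal mouse testing in the MES, scPTZ or rotorod neurotoxicity screens at the peak time given for each compound (0.25–2 h). ED50 or TD50 reported in mg/kg with 95% CI and slope (SE).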

Rattus norvegicus [7] = experiment: Compound was tested for anticonvulsant activity after Oral Administration into Rats by using MES screen test after 4h,dose 50 mg/kg; number of rats out of four which were protected; assay type: functional
Summary of the method: (§3)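 Rats received the compound orally. […] Rats were tested in the MES screen at 0.25, 0.5, 1, 2 and 4 h. Each value is the number of rats protected out of 4. The test followed NINDS procedures.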

Rattus norvegicus [8] = experiment: Compound was tested for anticonvulsant activity after Oral Administration into Rats by using MES screen test after 2h,dose 50 mg/kg; number of rats out of four which were protected; assay type: functional; summary of the method: as §3
Rattus norvegicus [9] = experiment: Compound was tested for anticonvulsant activity after Oral Administration into Rats by using MES screen test after 0.25h,dose 50 mg/kg; number of rats out of four which were protected; assay type: functional; summary of the method: as §3
Rattus norvegicus [10] = experiment: Compound was tested for anticonvulsant activity after Oral Administration into Rats by using MES screen test after 0.5h,dose 50 mg/kg; number of rats out of four which were protected; assay type: functional; summary of the method: as §3
Rattus norvegicus [11] = experiment: Compound was tested for anticonvulsant activity after Oral Administration into Rats by using MES screen test after 1h,dose 50 mg/kg; number of rats out of four which were protected; assay type: functional; summary of the method: as §3
Rattus norvegicus [12] = experiment: Compound was tested for anticonvulsant activity after Oral Administration into Rats by using MES screen test after 0.25h,dose 12.5 mg/kg; No activity was demonstarted; assay type: functional, organism-based; set-up: dose 12.5 mg/kg; summary of the method: as §3
Rattus norvegicus [13] = experiment: Compound was tested for anticonvulsant activity after Oral Administration into Rats by using MES screen test after 4h,dose 12.50 mg/kg; number of rats out of four which were protected; assay type: functional; conditions: dose 12.5 mg/kg; summary of the method: as §3
Rattus norvegicus [14] = experiment: Compound was tested for anticonvulsant activity after Oral Administration into Rats by using MES screen test after 0.5h,dose 12.5 mg/kg; No activity was demonstarted; assay type: functional, organism-based; set-up: dose 12.5 mg/kg; summary of the method: as §3
Rattus norvegicus [15] = experiment: Compound was tested for anticonvulsant activity after Oral Administration into Rats by using MES screen test after 1h,dose 12.5 mg/kg; number of rats out of four which were protected; assay type: functional; summary of the method: as §3
Rattus norvegicus [16] = experiment: Compound was tested for anticonvulsant activity after Oral Administration into Rats by using MES screen test after 2h,dose 12.5 mg/kg; No activity was demonstarted; assay type: functional, organism-based; set-up: dose 12.5 mg/kg; summary of the method: as §3
Mus musculus [17] = experiment: Toxicity after intraperitoneal injection into mice by using toxicity screen test after 0.5 hr; assay type: organism-based; conditions: in vivo, ip; summary of the method: as §1
Mus musculus [18] = experiment: Compound was tested for toxicity after intraperitoneal injection into mice by using toxicity screen test after 4 hr; assay type: organism-based; conditions: in vivo, ip; summary of the method: as §1
Rattus norvegicus [19] = experiment: Compound was tested for anticonvulsant activity after Oral Administration into Rats by using MES screen test after 4h,dose 30 mg/kg; number of rats out of four which were protected; assay type: functional; summary of the method: as §3
Rattus norvegicus [20] = experiment: Compound was tested for anticonvulsant activity after Oral Administration into Rats by using MES screen test after 0.25h,dose 30 mg/kg; No activity was demonstarted; assay type: functional, organism-based; set-up: dose 30 mg/kg; summary of the method: as §3
Rattus norvegicus [21] = experiment: Compound was tested for anticonvulsant activity after Oral Administration into Rats by using MES screen test after 2h,dose 30 mg/kg; number of rats out of four which were protected; assay type: functional; summary of the method: as §3
Rattus norvegicus [22] = experiment: Compound was tested for anticonvulsant activity after Oral Administration into Rats by using MES screen test after 0.5h,dose 30 mg/kg; No activity was demonstarted; assay type: functional, organism-based; set-up: dose 30 mg/kg; summary of the method: as §3
Rattus norvegicus [23] = experiment: Compound was tested for anticonvulsant activity after Oral Administration into Rats by using MES screen test after 1h,dose 30 mg/kg; number of rats out of four which were protected; assay type: functional; summary of the method: as §3
Rattus norvegicus [24] = experiment: Compound was tested for anticonvulsant activity after Oral Administration into Rats by using MES screen test after 0.25h,dose 50 mg/kg; No activity was demonstarted; assay type: functional, organism-based; set-up: dose 50 mg/kg; summary of the method: as §3
Rattus norvegicus [25] = experiment: Compound was tested for anticonvulsant activity after Oral Administration into Rats by using MES screen test after 0.5h,dose 50 mg/kg; number of rats out of four which were protected.; assay type: functional; summary of the method: as §3
Rattus norvegicus [26] = experiment: Compound was tested for anticonvulsant activity after Oral Administration into Rats by using MES screen test after 4h,dose 12.5 mg/kg; No activity was demonstarted; assay type: functional, organism-based; set-up: dose 12.5 mg/kg; summary of the method: as §3
Rattus norvegicus [27] = experiment: Compound was tested for anticonvulsant activity after Oral Administration into Rats by using MES screen test after 1h,dose 12.5 mg/kg; No activity was demonstarted; assay type: functional, organism-based; set-up: dose 12.5 mg/kg; summary of the method: as §3
Mus musculus [28] = experiment: Anticonvulsant activity after intraperitoneal injection into mice by using scPTZ screen test after 4 hr; assay type: functional
Mus musculus [29] = experiment: Compound was tested for anticonvulsant activity after intraperitoneal injection into mice by using MES screen test after 2 hr; assay type: functional; conditions: ip; summary of the method: as §2
Mus musculus [30] = experiment: Compound was tested for anticonvulsant activity after intraperitoneal injection into mice by using scPTZ screen test after 2 hr; assay type: functional; conditions: ip; summary of the method: as §2
Rattus norvegicus [31] = experiment: Compound was tested for anticonvulsant activity after Oral Administration into Rats by using MES screen test after 4h,dose 12.5 mg/kg; number of rats out of four which were protected; assay type: functional; summary of the method: as §3
Rattus norvegicus [32] = experiment: Anticonvulsant activity after oral administration into rats; assay type: functional; set-up: concentration or dose not given beside the values
Rattus norvegicus [33] = experiment: Compound was tested for anticonvulsant activity after Oral Administration into Rats by using MES screen test after 2h,dose 12.5 mg/kg; number of rats out of four which were protected; assay type: functional; summary of the method: as §3
[34] = Protection index = TD50/ED50 (MES); conditions: mouse, in vivo; read-out: PI

NC(=O)N/N=C/c1ccc(Oc2ccccc2F)cc1 gave a Dose (Mus musculus [1]) of 100 mg/kg, a Dose (Mus musculus [2]) of 300 mg/kg and a Dose (Mus musculus [3]) of 300 mg/kg. For the same compound, the ED50 (Mus musculus [4]) was 20.7 mg/kg, the ED50 (Mus musculus [5]) was > 220 mg/kg and the TD50 at 2 h [6] was 170 mg/kg. It also gave an Activity (Rattus norvegicus [7]) of 4, an Activity (Rattus norvegicus [8]) of 4 and an Activity (Rattus norvegicus [9]) of 2. For the same compound, the Activity (Rattus norvegicus [10]) was 4 and the Activity (Rattus norvegicus [11]) was 4.

In the case of Cc1cccc(Oc2ccc(/C=N/NC(N)=O)cc2)c1C, the Dose (Mus musculus [2]) is reported as 100 mg/kg, the Activity (Rattus norvegicus [12]) is reported as “No activity” and the Activity (Rattus norvegicus [13]) is reported as 1. The Activity (Rattus norvegicus [14]) was “No activity”, the Activity (Rattus norvegicus [15]) was 1 and the Activity (Rattus norvegicus [16]) was “No activity”.

With CC/C(=N/NC(N)=O)c1ccc(Sc2ccc(F)cc2)cc1 the Dose (Mus musculus [1]) was 30 mg/kg, the Dose (Mus musculus [2]) was 100 mg/kg and the Dose (Mus musculus [17]) was 100 mg/kg. The Dose (Mus musculus [18]) was 100 mg/kg, the Activity (Rattus norvegicus [19]) was 3 and the Activity (Rattus norvegicus [20]) was “No activity”. For the same compound, the Activity (Rattus norvegicus [21]) was 3, the Activity (Rattus norvegicus [22]) was “No activity” and the Activity (Rattus norvegicus [23]) was 2.

Work on NC(=O)N/N=C/c1ccc(Oc2ccc(Cl)c(Cl)c2)cc1 yielded a Dose (Mus musculus [1]) of 300 mg/kg, a Dose (Mus musculus [2]) of 30 mg/kg and a Dose (Mus musculus [18]) of 300 mg/kg. The Activity (Rattus norvegicus [7]) was 4, the Activity (Rattus norvegicus [8]) was 4 and the Activity (Rattus norvegicus [24]) was “No activity”. It also gave an Activity (Rattus norvegicus [25]) of 2 and an Activity (Rattus norvegicus [11]) of 4.

With CC/C(=N/NC(N)=O)c1ccccc1Oc1ccc(F)cc1 the Dose (Mus musculus [18]) was 300 mg/kg, the Activity (Rattus norvegicus [12]) was “No activity” and the Activity (Rattus norvegicus [26]) was “No activity”. For the same compound, the Activity (Rattus norvegicus [14]) was “No activity”, the Activity (Rattus norvegicus [27]) was “No activity” and the Activity (Rattus norvegicus [16]) was “No activity”.

For NC(=O)N/N=C/c1ccc(Sc2ccc(Br)cc2)cc1, the Dose (Mus musculus [1]) was 100 mg/kg, the Dose (Mus musculus [2]) was 30 mg/kg and the Dose (Mus musculus [28]) was 300 mg/kg. For the same compound, the Dose (Mus musculus [18]) was 300 mg/kg, the ED50 (Mus musculus [29]) was 24.4 mg/kg and the ED50 (Mus musculus [30]) was > 200 mg/kg. For the same compound, the TD50 at 2 h [6] was 123 mg/kg, the Activity (Rattus norvegicus [12]) was “No activity” and the Activity (Rattus norvegicus [31]) was 4. For the same compound, the Activity (Rattus norvegicus [32]) was 1, the Activity (Rattus norvegicus [15]) was 3 and the Activity (Rattus norvegicus [33]) was 4. The selectivity ratio [34] was 5.03.

With NC(=O)N/N=C\c1ccccc1Oc1ccc(F)cc1 the Activity (Rattus norvegicus [19]) was 1, the Activity (Rattus norvegicus [20]) was “No activity” and the Activity (Rattus norvegicus [21]) was 2. For the same compound, the Activity (Rattus norvegicus [22]) was “No activity” and the Activity (Rattus norvegicus [23]) was 1.

From ChEMBL document CHEMBL1129428 (J Med Chem, 1996)
